NPY Y1 blocker: blocks the human neuropeptide Y Y1 receptor; P25929; HEK293-CNG Y1 cells, membrane potential fluorescence; NPY at EC95, then isoproterenol; inhibition, % at 3.6 µM; 1% of 200,000 active;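 active = inhibition above the campaign mean inhibition of all tested compounds plus 3 SD, cut at about 20% in these data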;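 also: 0% = DMSO wells given NPY plus isoproterenol and 100% = isoproterenol alone without NPY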
Target sequence (P25929 whole entry, looked up): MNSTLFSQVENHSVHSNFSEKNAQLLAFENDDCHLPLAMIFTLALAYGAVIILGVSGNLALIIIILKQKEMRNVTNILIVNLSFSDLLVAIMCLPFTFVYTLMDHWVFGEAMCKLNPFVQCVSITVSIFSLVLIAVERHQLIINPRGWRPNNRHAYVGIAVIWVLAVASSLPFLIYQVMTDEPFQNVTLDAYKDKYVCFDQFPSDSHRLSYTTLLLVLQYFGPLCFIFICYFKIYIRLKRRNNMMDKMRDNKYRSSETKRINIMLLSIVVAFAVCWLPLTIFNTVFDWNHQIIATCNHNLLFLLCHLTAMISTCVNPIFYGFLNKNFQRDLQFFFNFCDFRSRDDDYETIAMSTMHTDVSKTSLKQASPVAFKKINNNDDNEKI
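System: HEK293 cells with Y1 receptor plus CNG channel / Probe or stimulus: NPY 25 nM then isoproterenol 1 µM plus Ro 20-1724 25 µM / Compound: one concentration, 3.6 µM, in 0.4% DMSO / Schedule: compound incubation 1 h at room temperature, readout 45 min post-stimulation / Measured by: membrane potential fluorescence / Read-out: % inhibition of NPY effect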
Mdm2 ligase inh: blocks human Mdm2 ubiquitin ligase activity; Q00987; cell-based MDM2 ubiquitination luciferase reporter, 2 h; 0 = plate control, 100 = twice control, blank-subtracted; signal enhancement, % at 5 µM; 0.11% of 210,000 active; AID 1230;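 active = signal enhancement of 30% or more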;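 also: luminescence tracks abundance of the self-degrading MDM2-luciferase fusion protein; higher signal means inhibition of MDM2 E3 ligase activity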
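System: stable MDM2–luciferase fusion reporter cells / Input: 2000 cells seeded into each well / Schedule: 4 h settle plus 2 h compound, 37 °C / Compound: single-point 5 µM / Buffer or medium: cells held in DMEM / Benchmarks: control and blank well means / Evaluation: percent signal gain over controls, blank-subtracted / Measured by: luciferase luminescence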
NPY2 pot ag: potentiators or agonists of human neuropeptide Y receptor Y2 | 0.45% of 220,000 active | cells expressing NPY-Y2, potentiator/agonist read-out | activation, % at 3.6 µM | P49146; in the data active = activation above about 27%;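 also: cells stimulated with NPY near EC25 plus isoproterenol at EC100; 0% = vehicle plus submaximal agonist and 100% = vehicle plus saturating agonist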
Target sequence (P49146 whole entry, looked up): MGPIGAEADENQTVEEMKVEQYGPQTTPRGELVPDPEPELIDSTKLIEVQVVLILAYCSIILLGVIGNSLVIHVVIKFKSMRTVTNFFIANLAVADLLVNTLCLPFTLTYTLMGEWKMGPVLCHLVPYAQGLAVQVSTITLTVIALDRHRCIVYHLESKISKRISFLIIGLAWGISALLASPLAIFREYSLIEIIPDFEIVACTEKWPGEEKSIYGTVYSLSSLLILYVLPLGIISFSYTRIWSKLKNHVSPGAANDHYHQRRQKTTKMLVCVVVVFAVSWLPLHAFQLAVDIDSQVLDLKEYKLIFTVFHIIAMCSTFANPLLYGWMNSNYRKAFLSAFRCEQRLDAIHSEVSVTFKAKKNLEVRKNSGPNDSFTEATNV
Measles CPE: protection of cells from measles virus; Measles virus-infected cells, CPE protection, absorbance; protection (pct of control), % at 4 µM; 1.5% of 140,000 active; in the data active = protection mostly above about 24%, no sharp cut-off; inactive = mostly below about 26%
NPY Y2 blocker: blocks the human neuropeptide Y Y2 receptor; P49146; NPY-Y2 expressing cells, antagonist mode; inhibition, % at 2.7 µM; 0.99% of 140,000 active; AID 793; in the data active = inhibition above about 17%;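 also: 0% = vehicle with agonist challenge and 100% = reference antagonist with challenge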
NPY1 pot ag: potentiates or activates human NPY-Y1 receptor | P25929 | NPY-Y1 expressing cells, potentiator/agonist activation | activation, % at 3.6 µM | 0.37% of 220,000 active | AID 1304; in the data active = activation above about 33%, passing the limit was not always enough;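 also: cells stimulated with NPY at EC10 then isoproterenol at EC100; 0% = low agonist plus stimulus and 100% = saturating agonist plus stimulus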
NPY-Y2 pot conf: human NPY-Y2 potentiation or agonism, confirmation | shares compounds with NPY2 pot ag | cell-based NPY-Y2 potentiator/agonist assay | activation, % at 3.6 µM | 20% of 450 active | AID 1539; in the data active = activation above about 33%
NPY-Y1 potentiator: counter-screen for NPY-Y2 potentiators or agonists: NPY-Y1 potentiators or agonists. activation, % at 3.6 µM. shares compounds with NPY2 pot ag. 20% of 450 active. Y1 HEK293-CNG cells, membrane potential fluorescence. AID 1651; in the data active = activation above about 45%;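 also: cells stimulated with submaximal NPY then isoproterenol with phosphodiesterase inhibitor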
NPY-Y1 agonist 2: human NPY-Y1 agonism as NPY-Y2 potentiator counter-screen. shares compounds with NPY2 pot ag. HEK293 Y1-CNGC, membrane potential fluorescence. activation, % at 3.6 µM. 37% of 450 active. AID 1702;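 active = activation above the mean of DMSO-only control wells plus 3 SD, cut at about 18% in these data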;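 also: cells stimulated with 1 µM isoproterenol plus the PDE inhibitor Ro 20-1724; 0% = isoproterenol with DMSO and no NPY and 100% = 40 nM NPY; Y1 agonists lower the membrane potential dye signal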
CNGC inhibitor: cyclic nucleotide gated channel inhibition as counter-screen; inhibition, % at 3.6 µM; HEK293-CNG parental, isoproterenol cAMP, membrane potential fluorescence; AID 1703; shares compounds with NPY2 pot ag; 32% of 450 active;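 active = inhibition above the control-well mean plus 3 SD of those wells, cut at about 22% in these data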;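 also: 0% = DMSO with isoproterenol and 100% = DMSO without isoproterenol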
Y2 agonist ctr: NPY-Y2 agonism, counter-screen for Y2 potentiators; shares compounds with NPY2 pot ag; HEK293 Y2/CNGC cells, membrane potential fluorescence, agonist mode; activation, % at 3.6 µM; 56% of 450 active;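 active = activation above the mean of solvent-only control wells plus 3 SD, cut at about 10% in these data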;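 also: cells stimulated by isoproterenol with no NPY added so direct agonism is tested; 0% = DMSO with isoproterenol alone and 100% = NPY at EC100 plus isoproterenol; agonism lowers probe fluorescence through less cAMP and CNG channel opening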
* hit, by the source's call; x = no result given. The list is not random: actives were taken first. Their share in the collection is about 2.8%.

SMILES	NPY Y1 blocker	Mdm2 ligase inh	NPY2 pot ag	Measles CPE	NPY Y2 blocker	NPY1 pot ag	NPY-Y2 pot conf	NPY-Y1 potentiator	NPY-Y1 agonist 2	CNGC inhibitor	Y2 agonist ctr
O=C(CSCc1ccc(F)cc1)N1CCN(c2ccc(F)cc2)CC1	0.7	-26.5	-18.4	7.7	0.3	16.8	x	x	x	x	x
Nc1[nH]nc2c1NN(c1ccc(Cl)cc1Cl)N2	-3.6	4.2	32.2*	10.6	-5.9	36.6	26.5	29.2	16.7	23.7*	21.0*
CCOc1nc(N=C(N)N)nc2c(C)cccc12	4.7	-11.5	38.1*	4.1	1.1	31.4	1.4	1.8	2.1	8.0	7.7
Cc1ccc(/C=N/NC(=O)CNC(=O)c2ccc(S(=O)(=O)N3CCCC3)cc2)o1	-2.4	-9.6	83.8*	x	x	28.5	-4.1	-1.2	-11.5	0.0	-6.0
Oc1ccccc1-c1nc(NCC2CCCO2)c2ccccc2n1 (stereo unspecified)	-4.2	-1.6	41.1*	1.1	-0.7	22.0	37.3*	24.4	17.3	24.4*	19.1*
CN(C)/C=C/C(=O)c1ncc(C(F)(F)F)cc1Cl	-1.6	-10.7	27.6*	x	x	1.9	-3.4	3.1	-8.1	-9.5	-2.4
c1ccc(C(c2ccccn2)c2ccccn2)cc1	-3.5	-9.3	8.5	3.0	2.2	16.6	x	x	x	x	x
CC(C)[C@H](NC(=O)c1ccco1)C(=O)OCC(=O)NC12CC3CC(CC(C3)C1)C2	6.9	-1.3	2.6	x	x	-11.9	x	x	x	x	x
Cc1cc(C)n(/N=C/c2cc([N+](=O)[O-])ccc2O)c(=O)c1	1.1	-13.0	-5.0	x	x	-3.6	x	x	x	x	x
COC(=O)CSc1nnc(-c2ccc(OC)cc2OC)o1	-5.1	-10.9	49.9*	7.4	0.4	5.2	36.1*	61.4*	36.1*	49.1*	24.8*
CCC(C)N(C)C1CCN(C(=S)Nc2cccc(OC)c2)CC1 (stereo unspecified)	-2.1	-13.0	81.7*	x	x	0.3	-2.6	3.4	-4.0	2.5	8.1
CC(C)(C)CC(C)(C)NCC(O)COc1ccc2c(c1)CCC2 (stereo unspecified)	3.2	x	-5.8	x	16.5	14.2	x	x	x	x	x
CC(C)NC(=O)/C(C#N)=C/c1ccc(N(C)C)o1	x	-0.8	12.4	x	x	13.7	x	x	x	x	x
CC(C)COC(=O)NC1c2ccccc2Oc2ccccc21	x	-1.7	99.9*	x	x	-38.0	-17.2	-32.9	-32.4	-20.7	-8.3
COC(=O)C1SCC2C(=O)N(Cc3ccc(Cl)c(Cl)c3)CC(=O)N21 (stereo unspecified)	-4.0	7.2	-21.1	x	x	-0.8	x	x	x	x	x
CC(=O)N(Cc1ccc(F)cc1)C1=C(NCc2ccccc2)C(=O)c2ccccc2C1=O	2.9	-7.0	37.6*	13.8	2.2	-7.3	16.0	9.7	0.5	12.7	10.3*
Cc1sc(-c2ccccn2)nc1OC(=O)c1ccc(F)cc1F	-4.0	-45.1	36.8*	x	x	26.4	7.2	11.3	14.2	-2.6	18.4*
Cn1nccc1C(=O)Nc1cccc(C(F)(F)F)c1	1.7	-6.9	15.1	x	x	13.3	x	x	x	x	x
N/N=C/C(=N\Nc1ccc(Cl)cc1)C(=O)c1ccncc1	x	x	43.6	x	x	41.5	x	x	x	x	x
O=C(O)c1ccc(Oc2c(C(F)(F)F)oc3cc(O)ccc3c2=O)cc1	10.8	5.5	39.2*	x	x	12.2	-1.0	-0.6	-12.8	-0.4	-2.5
O=C1/C(=C/c2ccc(O)c(O)c2)SC(=S)N1Nc1ccccc1	-9.1	-7.2	39.3*	x	x	30.5	34.3*	41.0	24.6*	17.7	28.3*
N#C/C(=N\Nc1cccc(C(F)(F)F)c1)C(=O)c1ccsc1	x	-11.6	50.5*	x	x	-22.7	-13.1	-54.5	-27.8	-12.1	2.2
CC(C)C(NC(=O)OCc1ccccc1)C(=O)N1CCOCCOCCOCC1 (stereo unspecified)	0.0	10.6	7.3	x	x	12.0	x	x	x	x	x
N#C/C(=N/Nc1ccc([N+](=O)[O-])cc1)C(=N)N1CCCCC1	-9.0	-11.1	34.8*	x	x	27.5	31.6	45.5*	43.0*	27.6*	29.6*
COc1cc(CNCCCN2CCOCC2)c(Br)cc1OCC(=O)Nc1ccccc1C	10.8	-10.2	-0.4	x	x	-11.3	x	x	x	x	x
SMILES	NPY Y1 blocker	Mdm2 ligase inh	NPY2 pot ag	Measles CPE	NPY Y2 blocker	NPY1 pot ag	NPY-Y2 pot conf	NPY-Y1 potentiator	NPY-Y1 agonist 2	CNGC inhibitor	Y2 agonist ctr
Cc1ccc(CNC(=O)CCNC(=O)c2ccco2)cc1	-2.8	5.2	-9.3	6.6	0.5	-7.9	x	x	x	x	x
O=[N+]([O-])c1cc(C(F)(F)F)cc([N+](=O)[O-])c1NCCNC(=S)Nc1ccc(Cl)c(Cl)c1	x	-4.8	102.1*	x	x	1.9	33.6*	23.6	17.6*	19.7	46.6*
CC(=O)c1ccc(NC(=O)COC(=O)c2ccccc2N=Nc2ccc(N(C)C)cc2)cc1	-2.8	-12.0	44.3*	18.3	-6.4	33.5	47.6*	61.9*	50.1*	44.3*	41.5*
CCC(C)(C)c1ccc(OCCCC[n+]2cccc(C)c2)c(C(C)(C)CC)c1	1.3	-59.0	-18.0	x	x	-27.9	x	x	x	x	x
COc1ccc2c(c1)-c1c(ssc1=S)C(C)(C)N2C(=O)CSC1=NCCS1	-8.7	-7.0	43.0*	2.2	-8.0	50.8	25.5	28.1	23.5*	23.5*	19.9*
O=[N+]([O-])c1ccc(-c2n(-c3ccccn3)c3ccccc3[n+]2-c2ccccn2)cc1	x	x	-16.4	x	x	5.8	x	x	x	x	x
Cc1nn(Cc2ccc(F)cc2)c(C)c1NC(=O)c1cnn2c1NC(c1ccccc1)CC2C(F)(F)F (stereo unspecified)	-7.7	-18.5	33.8*	9.4	-3.1	35.7	21.1	27.7	19.2*	22.4*	27.4*
Cc1nn(-c2ccccn2)c(C)c1Oc1ccccc1O	-2.0	-7.5	5.9	0.4	2.6	-0.5	x	x	x	x	x
Cc1ccc(C(=O)O)cc1NC(=O)CCc1ccccc1	-0.3	-6.8	2.0	x	x	-19.3	x	x	x	x	x
Cc1cccc(Cl)c1NC(=O)N1CCCN(c2nc3ccc(Cl)cc3s2)CC1	x	-18.1	45.5*	x	x	18.1	6.1	-28.7	-7.3	-4.9	8.6
Cc1cc2c(cc1C)N(C(=O)CSC1=NCCS1)C(C)(C)c1ssc(=S)c1-2	-9.5	1.2	41.6*	5.4	-4.6	28.2	22.8	28.9	23.7*	11.4	29.4*
CCCCn1c2c(c(=N)c3c1CCC3)CCC2	3.8	-7.7	14.8	5.8	3.8	9.5	x	x	x	x	x
O=C(Nc1ccc(-c2ccc3nncn3n2)cc1)c1ccc(Br)o1	0.0	-4.8	-3.0	x	x	2.0	x	x	x	x	x

High-throughput results deposited in PubChem by several laboratories.
